{"source": "ChEMBL document CHEMBL1138117", "about": "“Hybrid antibacterials. DNA polymerase-topoisomerase inhibitors” (J Med Chem, 2006)", "key": {"[1]": {"system": "DNA gyrase (Bacillus subtilis)", "experiment": "Inhibition of Bacillus subtilis gyrase activity"}, "Mus musculus [2]": {"system": "Mus musculus", "experiment": "Effect on survival of mice after ip infection with Vancomycin resistant Enterococcus faecium VRE 700802 at 50 mg/kg twice at 15 and 135 min post injection", "assay_type": "functional, Swiss Webster", "procedure,_shortened": "(§1)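 Male Swiss-Webster mice were infected ip with the organism grown in brain-heart infusion broth at 37 °C to log phase and washed. It was given in 0.5 mL broth with 5% mucin; CFU were estimated from OD600. Groups of 5 or 10 received iv tail-vein doses in DCP vehicle at 5 mL/kg. Survivors were counted at 72 h.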"}, "Mus musculus [3]": {"system": "Mus musculus", "experiment": "Effect on survival of mice after ip infection with Vancomycin resistant Enterococcus faecium VRE 700802 at 100 mg/kg, 15 min post injection", "assay_type": "functional, Swiss Webster", "settings": "route intraperitoneal", "procedure,_shortened": "as §1"}, "Escherichia coli": {"system": "Escherichia coli", "experiment": "Antibacterial activity against Escherichia coli J53", "assay_type": "functional"}, "Enterococcus faecalis": {"system": "Enterococcus faecalis", "experiment": "Antibacterial activity against Enterococcus faecalis 29212", "assay_type": "functional"}, "Mus musculus [4]": {"system": "Mus musculus", "experiment": "Effect on survival of mice after ip infection with Vancomycin resistant Enterococcus faecium VRE 700802 at 75 mg/kg twice at 15 and 195 min post injection", "assay_type": "functional, Swiss Webster", "settings": "route intraperitoneal", "procedure,_shortened": "as §1"}, "Mus musculus [5]": {"system": "Mus musculus", "experiment": "Effect on survival of mice infected with methicillin resistant Staphylococcus aureus 1094 at 50 mg/kg twice at 15 and 135 min post injection", "assay_type": "functional, Swiss Webster", "procedure,_shortened": "(§2)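 Male Swiss-Webster mice were infected ip with 1×10⁷ CFU of log-phase MRSA 1094, grown in brain-heart infusion broth and given in 0.5 mL broth with 5% mucin. Doses in DCP vehicle were given iv by tail vein at 5 mL/kg. Survivors per treated group were counted at 72 h post-infection.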"}, "Enterococcus faecium [6]": {"system": "Enterococcus faecium", "experiment": "Antibacterial activity against Vancomycin resistant Enterococcus faecium VRE 700802", "assay_type": "functional"}, "Mus musculus [7]": {"system": "Mus musculus", "experiment": "Effect on survival of mice infected with Enterococcus faecalis 29212 at 50 mg/kg, 15 min post injection", "assay_type": "functional, Swiss Webster", "procedure,_shortened": "as §1"}, "Mus musculus [8]": {"system": "Mus musculus", "experiment": "Effect on survival of mice after ip infection with Vancomycin resistant Enterococcus faecium VRE 700802 at 75 mg/kg twice at 15 and 135 min post injection", "assay_type": "functional, Swiss Webster", "settings": "route intraperitoneal"}, "Mus musculus [9]": {"system": "Mus musculus", "experiment": "Effect on survival of mice infected with Enterococcus faecalis 29212 at 25 mg/kg, 15 min post injection", "assay_type": "functional, Swiss Webster", "procedure,_shortened": "as §1"}, "Mus musculus [10]": {"system": "Mus musculus", "experiment": "Effect on survival of mice infected with methicillin resistant Staphylococcus aureus 1094 at 75 mg/kg twice at 15 and 135 min post injection", "assay_type": "functional, Swiss Webster", "procedure,_shortened": "as §2"}, "Mus musculus [11]": {"system": "Mus musculus", "experiment": "Effect on survival of mice infected with Enterococcus faecalis 29212 at 25 mg/kg twice at 15 and 135 min post injection", "assay_type": "functional, Swiss Webster", "procedure,_shortened": "as §1"}, "Enterococcus faecium [12]": {"system": "Enterococcus faecium", "experiment": "Antibacterial activity against Enterococcus faecium 19434", "assay_type": "functional"}, "Mus musculus [13]": {"system": "Mus musculus", "experiment": "Effect on survival of mice after ip infection with Vancomycin resistant Enterococcus faecium VRE 700802 at 50 mg/kg twice at 15 and 195 min post injection", "assay_type": "functional, Swiss Webster", "settings": "route intraperitoneal"}, "Mus musculus [14]": {"system": "Mus musculus", "experiment": "Effect on survival of mice after ip infection with Staphylococcus aureus Smith", "assay_type": "functional", "procedure,_shortened": "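Male Swiss-Webster mice (20–24 g) were given 10⁸ CFU of log-phase S. aureus Smith ip, grown in LB at 37 °C and washed in cold broth. A single iv tail-vein dose was given in DCP vehicle (10% DMA, 10% Cremophor EL in PBS, pH 9.5; 5 mL/kg) 15 min post-infection. Survival was scored at 72 h and ED50 derived.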"}, "Mus musculus [15]": {"system": "Mus musculus", "experiment": "Effect on survival of mice infected with Enterococcus faecalis 29212 at 50 mg/kg twice at 15 and 135 min post injection", "assay_type": "functional, Swiss Webster", "procedure,_shortened": "as §1"}, "Staphylococcus aureus": {"system": "Staphylococcus aureus", "experiment": "Antibacterial activity against methicillin resistant Staphylococcus aureus MRSA 1094", "assay_type": "functional"}, "Mus musculus [16]": {"system": "Mus musculus", "experiment": "Effect on survival of mice infected with Enterococcus faecalis 29212 at 75 mg/kg, 15 min post injection", "assay_type": "functional, Swiss Webster", "procedure,_shortened": "as §1"}, "Mus musculus [17]": {"system": "Mus musculus", "experiment": "Effect on survival of mice infected with methicillin resistant Staphylococcus aureus 1094 at 25 mg/kg twice at 15 and 135 min post injection", "assay_type": "functional, Swiss Webster", "procedure,_shortened": "as §2"}}, "data": [{"smiles": "CCc1cc(Nc2cc(=O)n(CCCCN3CCN(c4c(F)cc5c(=O)c(C(=O)O)cn(C6CC6)c5c4F)CC3C)c(=O)[nH]2)ccc1C", "note": "(stereo not given)", "values": [{"measurement": "IC50", "setting": "[1]", "result": 21.7, "unit": "µg/mL"}, {"measurement": "Activity", "setting": "Mus musculus [2]", "result": 10, "unit": "%"}, {"measurement": "Activity", "setting": "Mus musculus [3]", "result": 10, "unit": "%"}, {"measurement": "MIC", "setting": "Escherichia coli", "result": 5, "unit": "µg/mL"}, {"measurement": "MIC", "setting": "Enterococcus faecalis", "result": 1.25, "unit": "µg/mL"}, {"measurement": "Activity", "setting": "Mus musculus [4]", "result": 45, "unit": "%"}, {"measurement": "Activity", "setting": "Mus musculus [5]", "result": 0, "unit": "%"}, {"measurement": "MIC", "setting": "Enterococcus faecium [6]", "result": 0.625, "unit": "µg/mL"}, {"measurement": "Activity", "setting": "Mus musculus [7]", "result": 40, "unit": "%"}, {"measurement": "Activity", "setting": "Mus musculus [8]", "result": 0, "unit": "%"}, {"measurement": "Activity", "setting": "Mus musculus [9]", "result": 13, "unit": "%"}, {"measurement": "Activity", "setting": "Mus musculus [10]", "result": 55, "unit": "%"}, {"measurement": "Activity", "setting": "Mus musculus [11]", "result": 40, "unit": "%"}, {"measurement": "MIC", "setting": "Enterococcus faecium [12]", "result": 1.25, "unit": "µg/mL"}, {"measurement": "Activity", "setting": "Mus musculus [13]", "result": 0, "unit": "%"}, {"measurement": "ED50", "setting": "Mus musculus [14]", "result": 15, "unit": "mg/kg"}, {"measurement": "Activity", "setting": "Mus musculus [15]", "result": 80, "unit": "%"}, {"measurement": "MIC", "setting": "Staphylococcus aureus", "result": 1.25, "unit": "µg/mL"}, {"measurement": "Activity", "setting": "Mus musculus [16]", "result": 80, "unit": "%"}, {"measurement": "Activity", "setting": "Mus musculus [17]", "result": 5, "unit": "%"}]}]}
